Source: ChEMBL document CHEMBL1124220 (J Med Chem, 1988)
Non-standard residues stand in square brackets, D forms with d. Residues, ends and D or L forms follow the SMILES beside them. Phe(4-NH2) = Nc1ccc(C[C@H](N)C(=O)O)cc1; 3Thi = N[C@@H](Cc1ccsc1)C(=O)O; Aib = CC(C)(N)C(=O)O; Sar = CNCC(=O)O

What was measured:
Format in all cases: functional
[1] = organism: Oryctolagus cuniculus; assay: In vitro agonist angiotensin II like activity was measured in the rabbit aorta strip assay
In short: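 Isolated rabbit aortic strips in vitro. Agonist (AII-like) activity expressed as percent of the activity of AII.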

[2] = tested on: Rattus norvegicus; assay: In vivo agonist angiotensin II like activity was measured in rat blood pressure increase by a 1 ug iv injection
In short: (§1)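 Rat blood pressure in vivo. Residual AII-like activity read as the pressor rise (mmHg) after a 1-μg intravenous bolus of compound. Mean of at least five tests with standard error.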

[3] = tested on: Rattus norvegicus; assay: Antagonist activity ID50 was measured in vivo in the rat blood pressure assay
In short: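 Rat blood pressure in vivo, 250-g rats, compound given by infusion. AII dose-response curves measured before and during the infusion. ID50 expressed as ng/rat per min. Mean of at least five tests with standard error.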

[4] = tested on: Rattus norvegicus; assay: In vivo agonist angiotensin II like activity was measured in rat blood pressure assay; parameters: concentration or dose not given beside the values; in short: as §1
[5] = tested on: Rattus norvegicus; assay: In vivo angiotensin II like activity was measured in rat blood pressure assay expressed as percent activity relative to A II

| Compound | Activity [1] | BP increase [2] | ID50 [3] | Activity [4] | further results |
| --- | --- | --- | --- | --- | --- |
| CC[C@H](C)[C@H](NC(=O)[C@@H]1CCCN1C(=O)[C@H](Cc1c[nH]c2ccccc12)NC(=O)[C@@H](NC(=O)[C@H](Cc1ccc(O)cc1)NC(=O)[C@@H](NC(=O)[C@H](CCCN=C(N)N)NC(=O)CNC)C(C)C)[C@@H](C)CC)C(=O)O (H-[Sar]RVYIWPI-OH) | 0% | 7.5 mmHg | 100 ng min-1 rat-1 |  |  |
| CC[C@H](C)[C@H](NC(=O)[C@@H]1CCCN1C(=O)[C@H](Cc1c[nH]cn1)NC(=O)[C@@H](NC(=O)[C@H](Cc1ccc(O)cc1)NC(=O)[C@@H](NC(=O)[C@H](CCCN=C(N)N)NC(=O)CNC)C(C)C)[C@@H](C)CC)C(=O)O | 0% | 10.2 mmHg | 10 ng min-1 rat-1 |  |  |
| CC[C@H](C)[C@H](NC(=O)[C@H](Cc1ccc(O)cc1)NC(=O)[C@@H](NC(=O)C(C)(C)N)C(C)C)C(=O)N[C@@H](Cc1c[nH]cn1)C(=O)N1CCC[C@H]1C(=O)N[C@@H](Cc1ccccc1)C(=O)O (H-[Aib]VYIHPF-OH) | 0% | 60 mmHg |  |  |  |
| CC[C@H](C)[C@H](NC(=O)[C@@H]1CCCN1C(=O)[C@H](Cc1c[nH]cn1)NC(=O)[C@@H](NC(=O)[C@H](Cc1ccc(O)cc1)NC(=O)[C@@H](NC(=O)[C@@H](N)CCCN=C(N)N)C(C)C)[C@@H](C)CC)C(=O)O | 0% | 5 mmHg | 200 ng min-1 rat-1 |  |  |
| CC[C@H](C)[C@H](NC(=O)[C@@H]1CCCN1C(=O)[C@H](Cc1cncn1C)NC(=O)[C@@H](NC(=O)[C@H](Cc1ccc(O)cc1)NC(=O)[C@@H](NC(=O)[C@H](CCCN=C(N)N)NC(=O)CNC)C(C)C)[C@@H](C)CC)C(=O)O | 0% | 2.5 mmHg | 100 ng min-1 rat-1 |  |  |
| CC[C@H](C)[C@H](NC(=O)[C@@H]1CCCN1C(=O)[C@H](Cc1ccccc1)NC(=O)[C@@H](NC(=O)[C@H](Cc1ccc(O)cc1)NC(=O)[C@@H](NC(=O)[C@H](CCCN=C(N)N)NC(=O)CNC)C(C)C)[C@@H](C)CC)C(=O)O (H-[Sar]RVYIFPI-OH) | 0% | 10 mmHg | 100 ng min-1 rat-1 |  |  |
| CC[C@H](C)[C@H](NC(=O)[C@H](Cc1ccc(O)cc1)NC(=O)[C@@H](NC(=O)[C@H](N)CCCCN=C(N)N)C(C)C)C(=O)N[C@@H](Cc1c[nH]cn1)C(=O)N1CCC[C@H]1C(=O)N[C@@H](Cc1ccccc1)C(=O)O |  |  |  | 11% |  |
| CC[C@H](C)[C@H](NC(=O)[C@@H]1CCCN1C(=O)[C@H](Cc1c[nH]cn1)NC(=O)[C@@H](NC(=O)[C@H](Cc1ccc(O)cc1)NC(=O)[C@@H](NC(=O)[C@H](CCCNC(N)=O)NC(=O)CNC)C(C)C)[C@@H](C)CC)C(=O)O | 0% | 25 mmHg |  |  |  |
| CC[C@H](C)[C@H](NC(=O)[C@H](Cc1ccc(O)cc1)NC(=O)[C@@H](NC(=O)[C@@H](N)CCCN=C(N)N)C(C)C)C(=O)N[C@@H](Cc1c[nH]cn1)C(=O)N1CCC[C@H]1C(=O)N[C@@H](Cc1ccccc1)C(=O)O (stereo in doubt; 5) | 47.4% |  |  | 15% |  |
| CC[C@H](C)[C@H](NC(=O)[C@H](Cc1ccc(O)cc1)NC(=O)[C@@H](NC(=O)[C@H](CCCN=C(N)N)NC(=O)[C@@H](N)CC(N)=O)C(C)C)C(=O)N[C@@H](Cc1c[nH]cn1)C(=O)N1CCC[C@H]1C(=O)N[C@@H](Cc1ccccc1)C(=O)O (H-NRVYIHPF-OH) |  |  |  | 4% |  |
| CC[C@H](C)[C@H](NC(=O)[C@H](Cc1ccc(O)cc1)NC(=O)[C@@H](NC(=O)[C@H](CCCN=C(N)N)NC(=O)[C@@H](N)CC(=O)O)C(C)C)C(=O)N[C@@H](CCCCN)C(=O)N1CCC[C@H]1C(=O)N[C@@H](Cc1ccccc1)C(=O)O (H-DRVYIKPF-OH) |  |  |  |  | Activity [2]: 0.1% |
| CC[C@H](C)[C@H](NC(=O)[C@H](Cc1ccc(O)cc1)NC(=O)[C@@H](NC(=O)[C@@H](N)CCCCN=C(N)N)C(C)C)C(=O)N[C@@H](Cc1c[nH]cn1)C(=O)N1CCC[C@H]1C(=O)N[C@@H](Cc1ccccc1)C(=O)O |  |  |  |  | Activity [5]: 2.07% |
| CC[C@H](C)[C@H](NC(=O)[C@H](Cc1ccc(O)cc1)NC(=O)[C@@H](NC(=O)[C@@H](N)CCCN)C(C)C)C(=O)N[C@@H](Cc1c[nH]cn1)C(=O)N1CCC[C@H]1C(=O)N[C@@H](Cc1ccccc1)C(=O)O |  |  |  | 3% |  |
| CC[C@H](C)[C@H](NC(=O)[C@@H]1CCCN1C(=O)[C@H](Cc1c[nH]cn1)NC(=O)[C@@H](NC(=O)[C@H](Cc1ccc(O)cc1)NC(=O)[C@@H](NC(=O)[C@H](CCCCN=C(N)N)NC(=O)CNC)C(C)C)[C@@H](C)CC)C(=O)O | 0% | 7.5 mmHg | 50 ng min-1 rat-1 |  |  |
| CC[C@H](C)[C@H](NC(=O)[C@@H]1CCCN1C(=O)[C@H](Cc1c[nH]cn1)NC(=O)[C@@H](NC(=O)[C@H](Cc1ccc(O)cc1)NC(=O)[C@@H](NC(=O)[C@@H](C)N)C(C)C)[C@@H](C)CC)C(=O)O | 0% | 5 mmHg | 100 ng min-1 rat-1 |  |  |
| CC[C@H](C)[C@H](NC(=O)[C@H](Cc1ccc(O)cc1)NC(=O)[C@@H](NC(=O)[C@H](CCCN=C(N)N)NC(=O)[C@@H](N)CC(=O)O)C(C)C)C(=O)N[C@@H](Cc1cncn1C)C(=O)N1CCC[C@H]1C(=O)N[C@@H](Cc1ccccc1)C(=O)O |  |  |  | 0.05% |  |

| Compound | Activity [1] | BP increase [2] | ID50 [3] | Activity [4] | further results |
| --- | --- | --- | --- | --- | --- |
| CC[C@H](C)[C@H](NC(=O)[C@@H]1CCCN1C(=O)[C@H](Cc1c[nH]cn1)NC(=O)[C@@H](NC(=O)[C@H](Cc1ccc(O)cc1)NC(=O)[C@@H](NC(=O)[C@@H](CCCCN)NC(=O)CNC)C(C)C)[C@@H](C)CC)C(=O)O | 0% | 12.5 mmHg | 50 ng min-1 rat-1 |  |  |
| CC[C@@H](N)C(=O)N[C@H](C(=O)N[C@@H](Cc1ccc(O)cc1)C(=O)N[C@H](C(=O)N[C@@H](Cc1c[nH]cn1)C(=O)N1CCC[C@H]1C(=O)N[C@@H](Cc1ccccc1)C(=O)O)[C@@H](C)CC)C(C)C |  |  |  |  | Activity [5]: 22% |
| CC[C@H](C)[C@H](NC(=O)[C@H](Cc1ccc(O)cc1)NC(=O)[C@@H](NC(=O)[C@H](CCCN=C(N)N)NC(=O)[C@@H](N)CC(=O)O)C(C)C)C(=O)N[C@@H](Cc1cn(C)cn1)C(=O)N1CCC[C@H]1C(=O)N[C@@H](Cc1ccccc1)C(=O)O |  |  |  | 5% |  |
| CC[C@H](C)[C@H](NC(=O)[C@H](Cc1ccc(O)cc1)NC(=O)[C@@H](NC(=O)[C@H](CCCN=C(N)N)NC(=O)[C@@H](N)CC(=O)O)C(C)C)C(=O)N[C@@H](Cc1ccccc1)C(=O)N1CCC[C@H]1C(=O)N[C@@H](Cc1ccccc1)C(=O)O (H-DRVYIFPF-OH) |  |  |  | 5.1% |  |
| CC[C@H](C)[C@H](NC(=O)[C@@H]1CCCN1C(=O)[C@H](Cc1c[nH]cn1)NC(=O)[C@@H](NC(=O)[C@H](Cc1ccc(O)cc1)NC(=O)[C@@H](NC(=O)[C@@H](C)NC)C(C)C)[C@@H](C)CC)C(=O)O | 0% | 10 mmHg | 25 ng min-1 rat-1 |  |  |
| CC[C@H](C)[C@H](NC(=O)[C@H](Cc1ccc(O)cc1)NC(=O)[C@@H](NC(=O)[C@@H](C)N)C(C)C)C(=O)N[C@@H](Cc1c[nH]cn1)C(=O)N1CCC[C@H]1C(=O)N[C@@H](Cc1ccccc1)C(=O)O |  |  |  | 48% |  |
| CC[C@H](C)[C@H](NC(=O)[C@@H]1CCCN1C(=O)[C@H](Cc1c[nH]cn1)NC(=O)[C@@H](NC(=O)[C@H](Cc1ccc(O)cc1)NC(=O)[C@@H](NC(=O)[C@H](N)CCCN=C(N)N)C(C)C)[C@@H](C)CC)C(=O)O | 0% | 5 mmHg | 100 ng min-1 rat-1 |  |  |
| CC[C@H](C)[C@H](NC(=O)[C@H](Cc1ccc(O)cc1)NC(=O)[C@@H](NC(=O)[C@H](N)CCCN)C(C)C)C(=O)N[C@@H](Cc1c[nH]cn1)C(=O)N1CCC[C@H]1C(=O)N[C@@H](Cc1ccccc1)C(=O)O |  |  |  | 23% |  |
| CC[C@H](C)[C@H](NC(=O)[C@H](Cc1ccc(O)cc1)NC(=O)[C@@H](NC(=O)[C@@H](N)CCCN=C(N)N)C(C)C)C(=O)N[C@@H](Cc1c[nH]cn1)C(=O)N1CCC[C@H]1C(=O)N[C@@H](Cc1ccccc1)C(=O)O (stereo in doubt; 6) | 43.3% |  |  | 33.3% |  |
| CC[C@H](C)[C@H](NC(=O)[C@@H]1CCCN1C(=O)[C@H](Cc1c[nH]cn1)NC(=O)[C@@H](NC(=O)[C@H](Cc1ccc(O)cc1)NC(=O)[C@@H](NC(=O)CN(C)C(=O)CNC)C(C)C)[C@@H](C)CC)C(=O)O (H-[Sar][Sar]VYIHPI-OH) | 0% | 8.5 mmHg | 150 ng min-1 rat-1 |  |  |
| CC[C@H](C)[C@H](NC(=O)[C@@H]1CCCN1C(=O)[C@H](Cc1ccsc1)NC(=O)[C@@H](NC(=O)[C@H](Cc1ccc(O)cc1)NC(=O)[C@@H](NC(=O)[C@H](CCCN=C(N)N)NC(=O)CNC)C(C)C)[C@@H](C)CC)C(=O)O (H-[Sar]RVYI[3Thi]PI-OH) | 0% | 12.5 mmHg | 100 ng min-1 rat-1 |  |  |
| CC[C@H](C)[C@H](NC(=O)[C@@H]1CCCN1C(=O)[C@H](Cc1c[nH]cn1)NC(=O)[C@@H](NC(=O)[C@H](Cc1ccc(O)cc1)NC(=O)[C@@H](NC(=O)[C@@H](CCCN=C(N)N)NC(=O)CNC)C(C)C)[C@@H](C)CC)C(=O)O | 0% | 10 mmHg | 100 ng min-1 rat-1 |  |  |
| CC[C@H](C)[C@H](NC(=O)[C@H](Cc1ccc(O)cc1)NC(=O)[C@@H](NC(=O)[C@@H](C)NC)C(C)C)C(=O)N[C@@H](Cc1c[nH]cn1)C(=O)N1CCC[C@H]1C(=O)N[C@@H](Cc1ccccc1)C(=O)O | 1.4% | 85 mmHg |  |  |  |
| CC[C@H](C)[C@H](NC(=O)[C@H](Cc1ccc(O)cc1)NC(=O)[C@@H](NC(=O)[C@H](N)CCCCN)C(C)C)C(=O)N[C@@H](Cc1c[nH]cn1)C(=O)N1CCC[C@H]1C(=O)N[C@@H](Cc1ccccc1)C(=O)O |  |  |  | 23% |  |
| CC[C@H](C)[C@H](NC(=O)[C@H](Cc1ccc(O)cc1)NC(=O)[C@@H](NC(=O)[C@H](CCCN=C(N)N)NC(=O)[C@@H](N)CC(=O)O)C(C)C)C(=O)N[C@@H](Cc1ccc(N)cc1)C(=O)N1CCC[C@H]1C(=O)N[C@@H](Cc1ccccc1)C(=O)O (H-DRVYI[Phe(4-NH2)]PF-OH) |  |  |  | 0.05% |  |
